Laboratory results reported in ChEMBL document CHEMBL1141997, “The discovery and synthesis of novel adenosine receptor (A(2A)) antagonists” (Bioorg Med Chem Lett, 2005).

experiment: Inhibition constant against Adenosine A2a receptor
How it was run: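 Membranes from HEK cells expressing human A2A receptor, incubated with 1 nM [3H]SCH-58261 and 10 test concentrations. Buffer: phosphate-buffered saline with 10 mM MgCl2, 0.04% methyl cellulose, adenosine deaminase and 4% DMSO. Incubation 60 min at 23 °C, then filtration and washes with cold water. Nonspecific binding defined with CGS-15943. Duplicates, each compound tested twice. IC50 from one-site fit, Ki by Cheng–Prusoff.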

Row | SMILES | Ki [nM]
1 | Nc1nc(-c2ccc(Br)o2)c2c(n1)-c1cc(N3CCCC3)ccc1C2 | 3.9
2 | CC(C)(C)c1ccc2c(c1)-c1nc(N)nc(-c3ccc(Br)o3)c1C2 | 8.1
3 | Nc1nc(-c2ccc(Br)o2)c2c(n1)-c1cc(-c3ccccc3)ccc1C2 | 10.9
4 | Nc1nc(-c2ccccc2)c2c(n1)-c1ccccc1CC2 | 172
5 | Nc1nc(-c2ccccc2)c2[nH]c3ccccc3c2n1 | 40.5
6 | Nc1nc(-c2ccccc2)c2c(n1)-c1ccccc1C2=O | 1.7
7 | Nc1nc(-c2ccccc2)c2oc3ccccc3c2n1 | 9
8 | Cc1ccc2c(c1)-c1nc(N)nc(C3CCC(Br)O3)c1C2 (stereo not given) | 4.2
9 | Nc1nc(-c2ccccc2)c2c(n1)-c1ccccc1C2O (stereo not given) | 168
10 | CCc1ccc2c(c1)-c1nc(N)nc(-c3ccc(Br)o3)c1C2 | 2.6
11 | CC(C)c1ccc2c(c1)-c1nc(N)nc(-c3ccc(Br)o3)c1C2 | 0.8

Continued, values first:

Row | Ki [nM] | SMILES
12 | 2.6 | Cc1ccc2c(c1)-c1nc(N)nc(-c3ccc(CO)o3)c1C2
13 | 11 | Cc1ccc2c(c1)-c1nc(N)nc(-c3ccccc3)c1C2
14 | 4.2 | Cc1ccc2c(c1)-c1nc(N)nc(-c3ccc(Br)o3)c1C2
15 | 1 | Nc1nc(-c2ccc(Br)o2)c2c(n1)-c1cc(Cl)ccc1C2
16 | 1.6 | COc1ccc2c(c1)-c1nc(N)nc(-c3ccc(Br)o3)c1C2
17 | 56.9 | Cc1ccc2c(c1)-c1nc(N)nc(-c3ccncc3)c1C2
18 | 7.1 | Cc1ccc2c(c1)-c1nc(N)nc(-c3ccc(C)o3)c1C2
19 | 154 | Cc1ccc2c(c1)-c1nc(N)nc(-c3ccccn3)c1C2
20 | 6.7 | Cc1ccc2c(c1)-c1nc(N)nc(-c3ccco3)c1C2
